Data on ten compounds can be found in ChEMBL document CHEMBL1156580, “A facile regioselective synthesis of novel spiro-thioxanthene and spiro-xanthene-9',2-[1,3,4]thiadiazole derivatives as potential analgesic and anti-inflammatory agents” (Bioorg Med Chem Lett, 2008).

One may read the inhibition in vivo as how much of the control response was suppressed.

Data set [1] deals with Rattus norvegicus. Briefly: Antiinflammatory activity in Sprague-Dawley rat assessed as inhibition of carrageenan-induced paw edema at 70 mg/kg, po after 4 hrs relative to control. In kind it is functional. The gist of the method: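 Winter carrageenin paw oedema in adult male Sprague–Dawley rats (150–180 g, six per group), fasted overnight with water available. Dosing was 70 mg/kg po in 1% CMC, with controls on vehicle alone, 1 h before 0.1 mL 1.0% carrageenin into the right hind plantar region. Paw volume was read by plethysmometer before and 4 h after, giving % inhibition versus control.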
(The carrageenan paw model is a standard test of acute inflammation.)

Data set [2] relates to Mus musculus. Briefly: Analgesic activity in Swiss mouse assessed as inhibition of acetic acid-induced writhing responses at 70 mg/kg, po after 1 hr relative to control. A general note: In writhing tests, fewer writhes than in controls are read as antinociception.
Data set [3] has as its system Rattus norvegicus. Briefly: Acute toxicity in Sprague-Dawley rat assessed as survival up to 200 mg/kg, po. The arrangement: dose 200 mg/kg, route oral. In kind it is organism-based. As to conditions: in vivo. The procedure, abridged: (§1)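 Male Sprague–Dawley rats (200–250 g), housed individually under 12 h light–dark, split into four groups, each given a different single dose by oral gavage. Animals were then watched for deaths or other behavioural changes.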

For data set [4], the system named is Rattus norvegicus. Briefly: Acute toxicity in Sprague-Dawley rat assessed as behavioral changes up to 200 mg/kg, po. In kind it is organism-based. The arrangement: dose 200 mg/kg, route oral. The conditions noted are these: in vivo. The procedure, abridged:
as §1

The test system of data set [5] is Rattus norvegicus. The data set can be described thus: Acute toxicity in Sprague-Dawley rat assessed as toxicological changes up to 200 mg/kg, po. In kind it is organism-based. The arrangement: dose 200 mg/kg, route oral. The conditions noted are these: in vivo. The gist of the method:
as §1

As to `CC(=O)C1=NN(c2ccccc2)C2(S1)c1ccccc1Sc1ccccc12`, the inhibition in vivo at 70 mg/kg in data set [1] was determined as 75%.

As for `CC(=O)C1=NN(c2ccc([N+](=O)[O-])cc2)C2(S1)c1ccccc1Sc1ccccc12`, the inhibition in vivo at 70 mg/kg in data set [1] was 86%; in data set [2], 73%.

As to `CC(=O)C1=NN(c2ccccc2)SC12c1ccccc1Oc1ccccc12`, the inhibition in vivo at 70 mg/kg in data set [1] is 79%.

For the compound `CC(=O)C1=NN(c2ccc(Br)cc2)SC12c1ccccc1Oc1ccccc12`, the inhibition in vivo at 70 mg/kg in data set [1] was 76%.

In the case of `CCOC(=O)C1=NN(c2ccc(C)cc2)C2(S1)c1ccccc1Sc1ccccc12`, the inhibition in vivo at 70 mg/kg in data set [1] stood at 71%.

With `CC(=O)C1=NN(c2ccc([N+](=O)[O-])cc2)SC12c1ccccc1Oc1ccccc12`, the inhibition in vivo at 70 mg/kg in data set [1] was determined as 84%; in data set [2], 56.6%.

`c1ccc(C2=NN(c3ccccc3)C3(S2)c2ccccc2Sc2ccccc23)cc1`: the Activity entry in data set [3], in data set [4] and in data set [5] was “Non-toxic” in each case. Also, the results for the inhibition in vivo at 70 mg/kg in data set [1] and in data set [2] were 85% and 59%, respectively.

With `CC(=O)C1=NN(c2ccc(Cl)cc2)C2(S1)c1ccccc1Sc1ccccc12`, the Activity entry in data set [3], in data set [4] and in data set [5] was “Non-toxic” each time. For the same compound, the results for the inhibition in vivo at 70 mg/kg in data set [1] and in data set [2] were 82% and 57%, respectively.

With `CC(=O)C1=NN(c2ccc(Cl)cc2)SC12c1ccccc1Oc1ccccc12`, the results for the inhibition in vivo at 70 mg/kg in data set [1] and in data set [2] were 82% and 72%, respectively.

In the case of `CC(C)Cc1ccc(C(C)C(=O)O)cc1` (configuration not stated) [IBUPROFEN], the inhibition in vivo at 70 mg/kg in data set [1] was 92%; in data set [2], 83.5%.
